Results collected from several papers.
Compare with care: the assays were run in different laboratories.

SMILES	tested on	assay	system	conditions	endpoint	result
CC[C@H](C)[C@H](NC(=O)[C@@H]1CCCN1C(=O)CNC(=O)[C@H](Cc1ccccc1)NC(=O)[C@H](CC(N)=O)NC(=O)[C@H](CC(N)=O)NC(=O)[C@H](CO)NC(=O)[C@H](CO)NC(=O)[C@H](Cc1c[nH]cn1)NC(=O)[C@H](CCCNC(=N)N)NC(=O)[C@H](CC(C)C)NC(=O)[C@H](Cc1ccccc1)NC(=O)[C@H](CCC(=O)O)NC(=O)[C@H](C)NC(=O)[C@H](CC(C)C)NC(=O)[C@H](CCCNC(=N)N)NC(=O)[C@H](CCC(N)=O)NC(=O)[C@@H](NC(=O)[C@H](C)NC(=O)[C@@H]1CSSC[C@H](NC(=O)[C@H](CCCCN)NC(=O)CC[C@H](NC(=O)CCCCCCCCCCCCCCCCCCC(=O)O)C(=O)O)C(=O)N[C@@H](CC(N)=O)C(=O)N[C@@H]([C@@H](C)O)C(=O)N[C@@H](C)C(=O)N[C@@H]([C@@H](C)O)C(=O)N1)[C@@H](C)O)C(=O)N[C@@H](CC(C)C)C(=O)N1CCC[C@H]1C(=O)N1CCC[C@H]1C(=O)N[C@H](C(=O)N[C@@H](CC(N)=O)C(=O)N[C@H](C(=O)NCC(=O)N[C@@H](CO)C(=O)N[C@@H](CC(N)=O)C(=O)N[C@H](C(=O)N1CCC[C@H]1C(N)=O)[C@@H](C)O)C(C)C)[C@@H](C)O			cynomolgus monkey, plasma	subcutaneous, 20 nmol/kg, single dose	half-life	62 h
NCc1cc2c(cc1F)C(=O)N(C1CCC(=O)NC1=O)C2 (centres unmarked)			male cynomolgus monkey, plasma	oral, 0.3 mg/kg	half-life	2.2 h
C[C@H]1Oc2cc(cnc2N)-c2c(nn(C)c2C#N)CN(C)C(=O)c2ccc(F)cc21			male Sprague-Dawley rat, plasma	oral, 50 mg/kg, single dose	Cmax	2480 ng/mL
Cc1c(C)c2c(c(C)c1O)CCC(C)(COc1ccc(CC3SC(=O)NC3=O)cc1)O2 (centres unmarked)	THLE-2	cell growth or viability, MTT		100 µM, 72 h	viability	9%
C[C@]1(O)CCCN(c2nc(Nc3ccc(S(=O)(=O)N[C@H]4CC[C@H](CN5CCN(c6ccc(C7CCC(=O)NC7=O)c(F)c6)CC5)CC4)cc3F)ncc2C(F)(F)F)C1 (some centres unmarked)			rat, plasma	oral, 10 mg/kg	bioavailability	24%
COc1nc(-c2cccc(-c3ccccc3)c2C)ccc1CNCCNC(=O)CCCCCCCCCCC(=O)N1CCN(CCNC(=O)c2cc3c(=O)n4cccc(C)c4nc3n(CCc3cccs3)c2=N)CC1			male Sprague-Dawley rat, plasma	intraperitoneal, 4 mg/kg	Cmax	300 ng/mL
CC(=O)Nc1ccc(O)cc1	THLE-2	cell growth or viability, MTT		100 µM, 72 h	viability	29.1%
CNS(=O)(=O)c1ccc(Nc2ncc3cc(Cl)c(=O)n(C4CCCC4)c3n2)c(C)c1			rat, plasma	oral, 10 mg/kg	bioavailability	3%
